Published values of several laboratories.
Each line is one published result; the experiments were not run side by side.
FGFR3: Fibroblast growth factor receptor 3 (FGFR3, Homo sapiens, UniProt P22607)

For O=c1[nH]c2ccccc2n1C1CCN(Cc2ccc(-c3[nH]c4cc5ncnc5cc4nc3-c3ccccc3)cc2)CC1, the remaining signal was 101% (FGFR3; cell-free assay; 0.5 µM).
The remaining binding of Cn1cncc1[C@@](O)(COc1ccc(C#N)cc1-c1ccc(OC(F)(F)F)cc1)c1ccc(C#N)cc1 is reported as 100% (FGFR3; cell-free assay, competition with immobilised ligand; 1 µM).
COc1cc(Nc2ncc(F)c(Nc3ccc4c(n3)NC(=O)C(C)(C)O4)n2)cc(OC)c1OC has an inhibition of 99% (FGFR3; binding, competition with immobilised ligand; 10 µM).
With Nc1ncc(-c2nc(N3CCOCC3)nc(N3CCOCC3)n2)c(C(F)F)n1 the remaining binding was 88% (FGFR3; cell-free assay, competition with immobilised ligand; 10 µM).
The inhibition of Cn1cc(-c2cc(F)cc(N3CCn4c(cc5c4CCCC5)C3=O)c2CO)cc(Nc2ccc(N3CCN(C4COC4)CC3)cn2)c1=O is reported as 19% (FGFR3; enzyme activity, inhibitor; 0.1 µM).
The remaining binding of Cc1nn(C)cc1-c1nc2c(N3CCN(Cc4ccc(Cl)cc4)CC3)c(Cl)cnc2[nH]1 is reported as 69% (Fibroblast growth factor receptor 3 (FGFR3, Homo sapiens, UniProt P22607, G697C); binding, competition with immobilised ligand; 1 µM).
COc1ncccc1-c1cnn2ccc(N3CCN(C(=O)OC(C)C)CC3)nc12 gave a remaining binding of 86% (FGFR3; binding, competition with immobilised ligand; 1 µM).
The remaining activity of CC(C)(C)c1cc(C=C(C#N)C#N)cc(Br)c1O is reported as 92.8% (FGFR3; enzyme activity, inhibitor; 0.5 µM).
C#Cc1n[nH]c2c(-c3cn(C(C)c4ccccn4)c(=O)[nH]c3=O)cc(F)cc12 (stereo not drawn) has an inhibition of 9.3% (FGFR3; enzyme activity, inhibitor; 1 µM).
